Tested on: MS2 coat protein
Assay: apparent Kd, MS2 coat protein; higher = weaker binding; RNA-MaP array; FMN 200 µM where present
How it was run: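 Designs on Illumina sequencing-chip clusters, transcribed by stalled E. coli RNA polymerase, were exposed to SNAP-549-labelled MS2 coat protein in doubling steps from 0.7 or 1.5 nM up to 3 µM, without and then with constant ligand. The buffer held 100 mM Tris-HCl pH 7.5, 80 mM KCl, 4 mM MgCl2, BSA, DTT, yeast tRNA and Tween-20. Apparent Kd values are medians of filtered per-cluster binding-curve fits to green signal normalised to red-channel RNA signal and control-cluster median Fmax.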

[1] = designed as: OFF switch for flavin mononucleotide, no ligand
[2] = ligand present: flavin mononucleotide, designed as: OFF switch for flavin mononucleotide
[3] = designed as: ON switch for flavin mononucleotide, no ligand
[4] = ligand present: flavin mononucleotide, designed as: ON switch for flavin mononucleotide

GCAGCGUAUGUAGGAUAUCGGUCAGUUUCUGAUCGAGAAGGACAUGAGGAUCACCCAUGUAAAUUACCGACUUUGUCGGGUUGC
apparent Kd [1]: 10.2 nM | apparent Kd [2]: 20.1 nM

GCAGCUAUUAUUAUACAUGAGGAUCACCCAUGUUACAUGUGUAAGGAUAUUGAAGUUUUUAUAAUCAAGAAGGUACUAUGCUGC
apparent Kd [3]: 14.4 nM | apparent Kd [4]: 9.33 nM

GCAGGACAUGAGGAUCACCCAUGUUCAAAAUAUAGAGGAUAUGGAUACGGUAUAUCCGAACCAGAAGGCUACCUGC
apparent Kd [3]: 14.6 nM | apparent Kd [4]: 14 nM

GCAGGACAUGAGGAUCACCCAUGUUCAAAAUAUUGAGGAUAUGGAUACGGUAUAUCCGAACCAGAAGGCAACCUGC
apparent Kd [3]: 20.5 nM | apparent Kd [4]: 17.1 nM

GCAGGAUAAGUCAGGAUAUACCUAUGGAUACAUAGGUAGAAGGGACAUGAGGAUCACCCAUGUUACUCGCCUGC
apparent Kd [1]: 12.6 nM | apparent Kd [2]: 23.6 nM

GCAGGAUAAGUGAGGAUAUACCUCUGGAUACAGAGGUAGAAGGCACAUGAGGAUCACCCAUGUCAUUCACCUGC
apparent Kd [1]: 13.3 nM | apparent Kd [2]: 24.2 nM

GCAGGCGACCAGAAGGGUGACAUGAGGAUCACCCAUGUAGAUGUGUUCCCGCUUGGGAACCGUCCACAGGAUAUGGUUGGUUAU
apparent Kd [3]: 51.1 nM | apparent Kd [4]: 53.8 nM

GCAGGUUAAGUAAGGAUAUACCUCUGGAAACAGAGGUAGAAGGUACAUGAGGAUCACCCAUGUUUCUCUUCUGC
apparent Kd [1]: 17.3 nM | apparent Kd [2]: 45.7 nM

GCAGGUUAAGUCAGGAUAUACCUAUGGAUACAUAGGUAGAAGGGACAUGAGGAUCACCCAUGUGCCUCACCUGC
apparent Kd [1]: 18.3 nM | apparent Kd [2]: 63.1 nM

GCAGUGCCAGCGGUACUGCCUCUAGCAGAAGGGUGACGAGACAUGAGGAUCACCCAUGUAGAGACACAGGAUAUGCACCAGCUU
apparent Kd [3]: 142 nM | apparent Kd [4]: 8.26 nM

GCAGUGCGAGGAUAUACAUGAGGAUCACCCAUGUGAGAAUAAGAAGUGAGGAAGAAAAGUAGAAGGCGCGUUGG
apparent Kd [1]: 52.4 nM | apparent Kd [2]: 155 nM

GCAUGGUAUGAGAAGGCAUAUUUAAUCUAACAUCAUGUUUACAUGAGGAUCACCCAUGUUACCAAUGAGGAUAUCAUACCGUGC
apparent Kd [1]: 9.67 nM | apparent Kd [2]: 9.8 nM

GCAUGUGUAUAAGGAUAUGCAUCACUGAGAAAUUUAGUGAGGAAGAUCACAUGAGGAUCACCCAUGUAGAAGGUAUACACGUGC
apparent Kd [1]: 7.32 nM | apparent Kd [2]: 52.3 nM

GCAUGUGUGUAAGGAUAUGCAUCACUGAGAAAUUUAGUGAGGAAGAUCACAUGAGGAUCACCCAUGUAGAAGGUACACACGUGG
apparent Kd [1]: 9.3 nM | apparent Kd [2]: 54.5 nM

GCAUUUUAUGCAGGAUAUUGAAUUCGGAUUAAACAAGAAGGGCAUAACAUGAGGAUCACCCAUGUUUUAUAGGUAUCUAUGAAC
apparent Kd [1]: 53.1 nM | apparent Kd [2]: 116 nM

GCCAACUUAUGAGGAUAUGGCACCUUAUUGGUGCCAGAAGGCAUGUCUAUUGACAUGAGGAUCACCCAUGUAUUAUAGUUGGCA
apparent Kd [3]: 715 nM | apparent Kd [4]: 159 nM

GCCAACUUAUGAGGAUAUGGCACCUUAUUGGUGCCAGAAGGCAUGUGUAUUCACAUGAGGAUCACCCAUGUAUUAUAGUUGGCA
apparent Kd [3]: 498 nM | apparent Kd [4]: 48.1 nM

GCCAGGGAUUCAGGAUAUAUUAGCCGAGGCCGCGUAGAAGGGAAAUCCUGACAUGAGGAUCACCCAUGUCGACCCGCCUUCCUA
apparent Kd [3]: 46.7 nM | apparent Kd [4]: 45.6 nM

GCCAGUUAUGUAGGAUAUGCGCGGCGAGCCUGUGCAGAAGGACAUGAGGAUCACCCAUGUGUUGCGGUCUGAGUACUGAUCGCU
apparent Kd [1]: 30 nM | apparent Kd [2]: 221 nM

GCCAUCGCAUGAGGAUAUGCUCCCGUUUCGGGAGCAGAAGGCAUGUCAUAAGACAUGAGGAUCACCCAUGUAGUUAAGAUGGCA
apparent Kd [3]: 723 nM | apparent Kd [4]: 32.5 nM

GCCAUCGCAUGAGGAUAUGCUCCCGUUUCGGGAGCAGAAGGCAUGUCAUAAGACAUGAGGAUCACCCAUGUAGUUUAGAUGGCA
apparent Kd [3]: 234 nM | apparent Kd [4]: 11.1 nM

GCCAUCGCAUGAGGAUAUGGCACCGUUUCGGUGCCAGAAGGCAUGUCUUAAGACAUGAGGAUCACCCAUGUAGUUAAGAUGGCA
apparent Kd [3]: 860 nM | apparent Kd [4]: 56.9 nM

GCCAUCGUAUGAGGAUAUGGCACCGAAACGGUGCCAGAAGGCAUGUCGAUAGACAUGAGGAUCACCCAUGUAUUAUCGAUGGCA
apparent Kd [3]: 107 nM | apparent Kd [4]: 31.3 nM

GCCGUAAAUGUGAGGAUAUACCUAUGGAUACAUAGGUAGAAGGCACAUGAGGAUCACCCAUGUUCUCAAUCGGC
apparent Kd [1]: 179 nM | apparent Kd [2]: 930 nM

GCCGUGAUAGCAGGAUAUGCUCCGGUUGCUCAUACAUGAGGAUCACCCAUGUCACGUGCGGUGGUGCAGAAGGGUUGAAGCGAU
apparent Kd [3]: 764 nM | apparent Kd [4]: 209 nM

GCCUAACAUGAGGAUCACCCAUGUAGUGGGUUGUUAGGAUAUGGGCGGCGUAACGCUGCACCAGAAGGAAUAGAAG
apparent Kd [3]: 865 nM | apparent Kd [4]: 504 nM

GCCUAGCCCAGGCCCACGGCAUCACAGGAUAUGCCGAUAACAUGAGGAUCACCCAUGUCAACUCCGCAGAAGGGUGAUAUCGUG
apparent Kd [3]: 174 nM | apparent Kd [4]: 28.8 nM
